This passage reports MIC80 results from ChEMBL document CHEMBL4138161, “Discovery of simplified sampangine derivatives as novel fungal biofilm inhibitors” (Eur J Med Chem, 2018).

What all share (assay type): functional
For assay [1], the system named is Candida parapsilosis. Description: Antifungal activity against Candida parapsilosis 22019 after 24 hrs by spectrophotometric analysis. Conditions: Lodderomyces parapsilosis, 22019, 24 h. An outline of the steps: (§1)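 Broth microdilution in RPMI 1640, inoculum 5×10^3 CFU/mL, compounds from 6.4 mg/mL DMSO stocks, 35 ℃ for 24 h. Growth read as OD600; MIC80 taken as lowest concentration giving 80% growth inhibition. Triplicate.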

Assay [2] has as its system Candida albicans. Description: Antifungal activity against Candida albicans SC5314 after 24 hrs by spectrophotometric analysis. The settings on record: SC5314, 24 h. The essentials: as §1
Assay [3] concerns Aspergillus fumigatus. Description: Antifungal activity against Aspergillus fumigatus 07544 after 24 hrs by spectrophotometric analysis. The settings on record: Aspergillus fumigatus, 07544, 24 h. The essentials: as §1
Assay [4] deals with Nannizzia gypsea. Put plainly: Antifungal activity against Microsporum gypseum Cmccfmza after 24 hrs by spectrophotometric analysis. The essentials:
as §1

For assay [5], the system named is Nakaseomyces glabratus. Put plainly: Antifungal activity against Candida glabrata 537 after 24 hrs by spectrophotometric analysis. Conditions: Nakaseomyces glabratus, 537, 24 h. An outline of the steps: as §1
Assay [6] relates to Cryptococcus neoformans. Description: Antifungal activity against Cryptococcus neoformans 32609 after 24 hrs by spectrophotometric analysis. The settings on record: Cryptococcus neoformans, 32609, 24 h. An outline of the steps: as §1
Assay [7] concerns Trichophyton rubrum. Put plainly: Antifungal activity against Trichophyton rubrum Cmccftla after 24 hrs by spectrophotometric analysis. An outline of the steps:
as §1

Each structure is given as a SMILES string. ≈ marks a conversion by molar mass, not a printed value.

A word on the MIC80: it is an inhibitory concentration at the 80% level, which refers to growth in some studies and to a panel of isolates in others. Turning to `CC(C)(C)OC(=O)/C=C\c1ccnc2c1C(=O)c1sc([N+](=O)[O-])cc1C2=O`, the MIC80 was > 64 µg/mL in assay [1]; 32 µg/mL (≈ 82.8 µM) in assay [2]; > 64 µg/mL in assay [3]; 4 µg/mL (≈ 10.4 µM) in assay [4]; > 64 µg/mL in assay [5]; 4 µg/mL (≈ 10.4 µM) in assay [6]. For the same molecule, the MIC80 in assay [7] was 4 µg/mL (≈ 10.4 µM).

Regarding `CCCc1cnc2c(c1)C(=O)c1sc([N+](=O)[O-])cc1C2=O`, the MIC80 in assay [1] was found to be 4 µg/mL (≈ 13.2 µM); in assay [2], 2 µg/mL (≈ 6.62 µM); in assay [3], 4 µg/mL (≈ 13.2 µM); in assay [4] it was 1 µg/mL (≈ 3.31 µM); in assay [5] it was 4 µg/mL (≈ 13.2 µM); in assay [6], 0.5 µg/mL (≈ 1.65 µM). In assay [7], this molecule displayed an MIC80 of 1 µg/mL (≈ 3.31 µM).

For `Cc1ccnc2c1C(=O)c1ccn(C)c1C2=O`, the MIC80 in assay [1], in assay [2], in assay [3], in assay [4], in assay [5] and in assay [6] was > 64 µg/mL in each case. Besides, the MIC80 in assay [7] was > 64 µg/mL.

With `COc1ccccc1-c1ccnc2c1C(=O)c1sc([N+](=O)[O-])cc1C2=O`, the MIC80 is 16 µg/mL (≈ 43.7 µM) in assay [1]; 16 µg/mL (≈ 43.7 µM) in assay [2]; 16 µg/mL (≈ 43.7 µM) in assay [3]; 16 µg/mL (≈ 43.7 µM) in assay [4]; > 64 µg/mL in assay [5]; 8 µg/mL (≈ 21.8 µM) in assay [6]. Further, in assay [7], the MIC80 stood at 16 µg/mL (≈ 43.7 µM).

In the case of `O=Cc1ccnc2c1C(=O)c1sc([N+](=O)[O-])cc1C2=O`, the MIC80 was found to be 8 µg/mL (≈ 27.8 µM) in assay [1]; 4 µg/mL (≈ 13.9 µM) in assay [2]; 16 µg/mL (≈ 55.5 µM) in assay [3]; 2 µg/mL (≈ 6.94 µM) in assay [4]; 0.125 µg/mL (≈ 0.434 µM) in assay [5]; 8 µg/mL (≈ 27.8 µM) in assay [6]. Further, in assay [7], the MIC80 was 1 µg/mL (≈ 3.47 µM).

With `O=C1c2cc([N+](=O)[O-])sc2C(=O)c2c(-c3ccco3)ccnc21`, the MIC80 in assay [1] is 4 µg/mL (≈ 12.3 µM); in assay [2], 4 µg/mL (≈ 12.3 µM); in assay [3], 16 µg/mL (≈ 49 µM); in assay [4], 8 µg/mL (≈ 24.5 µM); in assay [5], 4 µg/mL (≈ 12.3 µM); in assay [6] it was 2 µg/mL (≈ 6.13 µM). For the same molecule, the MIC80 in assay [7] is 16 µg/mL (≈ 49 µM).

With `CCOC(=O)c1ccnc2c1C(=O)c1sc([N+](=O)[O-])cc1C2=O`, the MIC80 in assay [1] was determined as 4 µg/mL (≈ 12 µM); in assay [2], 2 µg/mL (≈ 6.02 µM); in assay [3], 8 µg/mL (≈ 24.1 µM); in assay [4], 4 µg/mL (≈ 12 µM); in assay [5] it was 4 µg/mL (≈ 12 µM); in assay [6] it was 4 µg/mL (≈ 12 µM). In assay [7], the MIC80 is 1 µg/mL (≈ 3.01 µM).

Turning to `Cc1ccnc2c1C(=O)c1sc(N)cc1C2=O`, the MIC80 in assay [1], in assay [2], in assay [3], in assay [4], in assay [5] and in assay [6] was > 64 µg/mL in each case. This molecule also registered an MIC80 in assay [7] of 8 µg/mL (≈ 32.7 µM).

As to `CN(C)c1ccc(-c2ccnc3c2C(=O)c2sc([N+](=O)[O-])cc2C3=O)cc1`, the MIC80 in assay [1] was 32 µg/mL (≈ 84.3 µM); in assay [2], 32 µg/mL (≈ 84.3 µM); in assay [3], > 64 µg/mL; in assay [4] it was 16 µg/mL (≈ 42.2 µM); in assay [5] it was > 64 µg/mL; in assay [6], 16 µg/mL (≈ 42.2 µM). This molecule also returned an MIC80 in assay [7] of 4 µg/mL (≈ 10.5 µM).

For the molecule `O=C1c2cc([N+](=O)[O-])sc2C(=O)c2c(C3CCNCC3)ccnc21`, the MIC80 in assay [1] was > 64 µg/mL; in assay [2] it was > 64 µg/mL; in assay [3] it was > 64 µg/mL; in assay [4], 64 µg/mL (≈ 186 µM); in assay [5], > 64 µg/mL; in assay [6], 32 µg/mL (≈ 93.2 µM). Also, the MIC80 in assay [7] is > 64 µg/mL.

Turning to `Cc1ccnc2c1C(=O)c1occc1C2=O`, the MIC80 in assay [1] was > 64 µg/mL; in assay [2] it was > 64 µg/mL; in assay [3], > 64 µg/mL; in assay [4], > 64 µg/mL; in assay [5], > 64 µg/mL; in assay [6], 64 µg/mL (≈ 300 µM). For the same molecule, in assay [7], the MIC80 is > 64 µg/mL.

For the molecule `CCc1cnc2c(c1)C(=O)c1sc([N+](=O)[O-])cc1C2=O`, the MIC80 was determined as 1 µg/mL (≈ 3.47 µM) in assay [1]; 0.5 µg/mL (≈ 1.73 µM) in assay [2]; 2 µg/mL (≈ 6.94 µM) in assay [3]; 0.25 µg/mL (≈ 0.867 µM) in assay [4]; 1 µg/mL (≈ 3.47 µM) in assay [5]; 0.25 µg/mL (≈ 0.867 µM) in assay [6]. This molecule also showed an MIC80 in assay [7] of 0.5 µg/mL (≈ 1.73 µM).

Turning to `Cc1ccnc2c1C(=O)c1sc([N+](=O)[O-])cc1C2=O`, the MIC80 in assay [1] turned out to be 1 µg/mL (≈ 3.65 µM); in assay [2], 0.25 µg/mL (≈ 0.912 µM); in assay [3], 2 µg/mL (≈ 7.29 µM); in assay [4] it was 2 µg/mL (≈ 7.29 µM); in assay [5], 1 µg/mL (≈ 3.65 µM); in assay [6] it was 0.5 µg/mL (≈ 1.82 µM). Further, in assay [7], the MIC80 turned out to be 0.5 µg/mL (≈ 1.82 µM).

With `CC(C)(C)OC(=O)N1CCC(c2ccnc3c2C(=O)c2sc([N+](=O)[O-])cc2C3=O)CC1`, the MIC80 in assay [1] is > 64 µg/mL; in assay [2], 32 µg/mL (≈ 72.2 µM); in assay [3], > 64 µg/mL; in assay [4] it was 16 µg/mL (≈ 36.1 µM); in assay [5], > 64 µg/mL; in assay [6] it was 8 µg/mL (≈ 18 µM). The molecule further came in with an MIC80 in assay [7] of 8 µg/mL (≈ 18 µM).

`Cc1ccnc2c1C(=O)C1=C(OC(C)(C)C1)C2=O`: the MIC80 in assay [1] is > 64 µg/mL; in assay [2] it was > 64 µg/mL; in assay [3], 64 µg/mL (≈ 263 µM); in assay [4] it was > 64 µg/mL; in assay [5] it was 16 µg/mL (≈ 65.8 µM); in assay [6] it was > 64 µg/mL. This molecule also gave an MIC80 in assay [7] of 64 µg/mL (≈ 263 µM).

For `Cc1ccnc2c1C(=O)c1scc([N+](=O)[O-])c1C2=O`, the MIC80 in assay [1] was > 64 µg/mL; in assay [2], 4 µg/mL (≈ 14.6 µM); in assay [3], > 64 µg/mL; in assay [4], 8 µg/mL (≈ 29.2 µM); in assay [5], 4 µg/mL (≈ 14.6 µM); in assay [6], 4 µg/mL (≈ 14.6 µM). The MIC80 in assay [7] stood at 4 µg/mL (≈ 14.6 µM).

Regarding `O=C1c2cc([N+](=O)[O-])sc2C(=O)c2c(-c3ccccc3)ccnc21`, the MIC80 was found to be 8 µg/mL (≈ 23.8 µM) in assay [1]; 8 µg/mL (≈ 23.8 µM) in assay [2]; 32 µg/mL (≈ 95.1 µM) in assay [3]; 4 µg/mL (≈ 11.9 µM) in assay [4]; 16 µg/mL (≈ 47.6 µM) in assay [5]; 4 µg/mL (≈ 11.9 µM) in assay [6]. The same molecule came in with an MIC80 in assay [7] of 8 µg/mL (≈ 23.8 µM).

For the molecule `Cc1cc[n+]([O-])c2c1C(=O)c1sc([N+](=O)[O-])cc1C2=O`, the MIC80 in assay [1] is 32 µg/mL (≈ 110 µM); in assay [2] it was 8 µg/mL (≈ 27.6 µM); in assay [3] it was > 64 µg/mL; in assay [4], 4 µg/mL (≈ 13.8 µM); in assay [5] it was 64 µg/mL (≈ 220 µM); in assay [6], 4 µg/mL (≈ 13.8 µM). In assay [7], this molecule showed an MIC80 of 8 µg/mL (≈ 27.6 µM).

With `Cc1ccnc2cc3cc([N+](=O)[O-])sc3cc12`, the MIC80 is > 64 µg/mL in assay [1]; > 64 µg/mL in assay [2]; > 64 µg/mL in assay [3]; > 64 µg/mL in assay [4]; 16 µg/mL (≈ 65.5 µM) in assay [5]; > 64 µg/mL in assay [6]. Moreover, the MIC80 in assay [7] is 4 µg/mL (≈ 16.4 µM).

For `CCC(C)n1ncn(-c2ccc(N3CCN(c4ccc(OCC5COC(Cn6cncn6)(c6ccc(Cl)cc6Cl)O5)cc4)CC3)cc2)c1=O` (configuration not stated) [ITRACONAZOLE], the MIC80 was found to be 8 µg/mL (≈ 11.3 µM) in assay [1]; 8 µg/mL (≈ 11.3 µM) in assay [2]; 8 µg/mL (≈ 11.3 µM) in assay [3]; 4 µg/mL (≈ 5.67 µM) in assay [4]; 1 µg/mL (≈ 1.42 µM) in assay [5]; 4 µg/mL (≈ 5.67 µM) in assay [6]. The molecule also displayed an MIC80 in assay [7] of 4 µg/mL (≈ 5.67 µM).

Consider `O=C1c2cc([N+](=O)[O-])sc2C(=O)c2c(C(Br)Br)ccnc21`, for which the MIC80 in assay [1] was determined as 32 µg/mL (≈ 74.1 µM); in assay [2], 32 µg/mL (≈ 74.1 µM); in assay [3] it was 64 µg/mL (≈ 148 µM); in assay [4] it was 16 µg/mL (≈ 37 µM); in assay [5], 16 µg/mL (≈ 37 µM); in assay [6], 32 µg/mL (≈ 74.1 µM). The molecule further had an MIC80 in assay [7] of 32 µg/mL (≈ 74.1 µM).
